From PubChem
The list is not random: actives were taken first. Their share in the collection is about 4.6%.
Wee1 stabilizer: blocks degradation of human Wee1 kinase; 1.2% of 220,000 active; P30291; AID 1321; reporter increase, % at 5 µM; HeLa Luc-Wee1K328M stability, luciferase luminescence; 100% = proteasome inhibitor MG132 effect;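 active means activation above the mean of all tested compounds plus 3 SD, set per screening run, cut at about 8.8% in these data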;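 further: cells exposed to compound for 20 h before luminescence read; 0% = DMSO alone and 100% = MG132 at 30 µM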
Mdm2 ligase inh: Mdm2 E3 ligase (human) inhibition; AID 1230; signal enhancement, % at 5 µM; 0.11% of 210,000 active; Q00987; cell-based MDM2 ubiquitination luciferase reporter, 2 h; 0 = plate control, 100 = twice control, blank-subtracted;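 active means signal enhancement of 30% or more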;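 further: luminescence tracks abundance of the self-degrading MDM2-luciferase fusion protein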
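test system = mammalian cells stably expressing self-ubiquitinating, self-degrading MDM2 E3–luciferase fusion | quantity = 2000 cells/well | incubation = cell settling 4 h, compound treatment 2 h, both 37 °C | signal = luminescence with SteadyLite reagent, 15 min at room temperature | evaluation = % enhancement relative to plate controls after blank subtraction | benchmarks = plate controls and plate blanks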
p97 inhibitor: human p97 ATPase inhibition; inhibition, % at 8 µM; 0.42% of 220,000 active; recombinant p97 ATPase, Kinase-Glo ATP luminescence, 3 h; AID 1481; in the data active means inhibition above about 15%;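 further: 0% = DMSO vehicle and 100% = wells lacking enzyme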
Target sequence (P55072 whole entry, looked up): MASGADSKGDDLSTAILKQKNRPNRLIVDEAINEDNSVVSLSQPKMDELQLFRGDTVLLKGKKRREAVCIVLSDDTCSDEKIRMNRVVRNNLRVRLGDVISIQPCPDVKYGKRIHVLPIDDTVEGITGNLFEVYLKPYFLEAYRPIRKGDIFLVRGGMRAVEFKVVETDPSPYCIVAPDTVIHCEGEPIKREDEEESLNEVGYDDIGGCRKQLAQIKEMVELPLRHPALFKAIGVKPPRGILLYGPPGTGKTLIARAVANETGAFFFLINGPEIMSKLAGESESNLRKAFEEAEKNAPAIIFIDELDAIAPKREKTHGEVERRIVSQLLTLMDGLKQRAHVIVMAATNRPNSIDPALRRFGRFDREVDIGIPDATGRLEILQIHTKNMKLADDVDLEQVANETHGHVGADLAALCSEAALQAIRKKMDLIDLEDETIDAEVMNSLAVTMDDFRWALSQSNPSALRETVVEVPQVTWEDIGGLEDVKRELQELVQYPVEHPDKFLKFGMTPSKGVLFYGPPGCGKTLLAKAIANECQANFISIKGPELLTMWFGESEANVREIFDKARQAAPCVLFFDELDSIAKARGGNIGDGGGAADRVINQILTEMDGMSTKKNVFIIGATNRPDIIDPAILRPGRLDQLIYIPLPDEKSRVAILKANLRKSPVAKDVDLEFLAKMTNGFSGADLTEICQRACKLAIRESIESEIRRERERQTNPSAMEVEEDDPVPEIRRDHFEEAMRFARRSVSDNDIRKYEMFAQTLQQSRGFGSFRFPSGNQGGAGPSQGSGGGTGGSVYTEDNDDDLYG
STAT1 act: increases IFN-gamma driven STAT1 reporter signal. activation (% of control), % at 5.5 µM. NIH 3T3 STAT1-luciferase reporter, luminescence; 100% = IFN-gamma alone, no compound. 2.6% of 200,000 active;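 active means activation above the screen-wide mean activation plus 3 SD, cut at about 130% in these data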;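 further: raw ratio to IFN-gamma control signal so 100% means no change and 0% no light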
APP 5'UTR act: APP 5'UTR luciferase reporter activation; SH-SY5Y APP 5'UTR luciferase reporter, luminescence; zero percent = DMSO vehicle wells; activation, % at 2 µM; 1% of 190,000 active;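 active means activation above a set limit, based on mean plus 3 SD of controls, cut at about 140% in these data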
NF-kB expr up: compounds increasing NF-kB expression in human neuronal cells. fold change at 12.5 µM. 1.6% of 190,000 active. NF-kB reporter expression; hits give high values; in the data active means fold change above about 3.3
Active calls of the source: *.

Screening COc1ccccc1NC(=O)c1ccc(S(=O)(=O)N2CCOCC2)cc1 returned Wee1 stabilizer -1, Mdm2 ligase inh 1, p97 inhibitor 1, STAT1 act 90, APP 5'UTR act 7 and NF-kB expr up 1.6.
For N#Cc1cnc2cc(-c3ccccc3)nn2c1N the results were Wee1 stabilizer -1, Mdm2 ligase inh -7 and p97 inhibitor 7.
Screening Cc1cc(F)ccc1S(=O)(=O)N1CCCOC1CNC(=O)C(=O)NCc1ccco1 (centres undefined) returned Wee1 stabilizer 9.1*, Mdm2 ligase inh 5, p97 inhibitor 3, STAT1 act 94, APP 5'UTR act -3 and NF-kB expr up 1.
c1coc(CNc2c3c(nc4ncnn24)CCCC3)c1 was read as Wee1 stabilizer -3, Mdm2 ligase inh -18, p97 inhibitor 3, STAT1 act 97, APP 5'UTR act 12 and NF-kB expr up 0.9.
Cc1nnc(SCCN2CCOCC2)c2nn(-c3ccccc3F)c(C)c12 was read as Wee1 stabilizer 4, Mdm2 ligase inh 79*, p97 inhibitor -2, STAT1 act 88, APP 5'UTR act 18 and NF-kB expr up 1.9.
For Cc1ccc2nc(-c3ccc(NC(=O)CCS(=O)(=O)c4ccccc4)cc3)sc2c1 the results were Wee1 stabilizer -2, Mdm2 ligase inh -32, p97 inhibitor -1, STAT1 act 92, APP 5'UTR act 126 and NF-kB expr up 3.6*.
For CC(=O)N1N=C(c2ccc(C)cc2)OC1c1ccc(C)cc1 (centres undefined) the results were Wee1 stabilizer 2, Mdm2 ligase inh -13, p97 inhibitor -8, STAT1 act 122, APP 5'UTR act 29 and NF-kB expr up 1.8.
Screening Cc1ccc(-c2cc3c(nn2)-c2ccccc2C3=O)cc1 returned Wee1 stabilizer -5 and p97 inhibitor -36.
`Cc1ccc(NCCC(=O)c2cccs2)cc1` gave Wee1 stabilizer 3, Mdm2 ligase inh 2, p97 inhibitor 0, STAT1 act 150*, APP 5'UTR act 22 and NF-kB expr up 0.88.
`Nc1nnc(SCc2nnc(-c3ccccc3)o2)s1` gave Wee1 stabilizer 3, Mdm2 ligase inh 3, p97 inhibitor 1, STAT1 act 103, APP 5'UTR act 11 and NF-kB expr up 1.1.
For Cc1cccc(S(=O)(=O)Nc2ccc(-c3nc4ccc(C)cc4s3)cc2)c1 the results were Wee1 stabilizer 1, Mdm2 ligase inh 2, p97 inhibitor 0, STAT1 act 147*, APP 5'UTR act 163* and NF-kB expr up 2.1.
`C/C(=N\NC(=O)c1n[nH]c2c1CCC2)c1ccco1` gave Wee1 stabilizer 9.3*, Mdm2 ligase inh -53 and p97 inhibitor -22.
`Cc1ccc(S(=O)(=O)CCC(=O)Nc2ccc(S(=O)(=O)N(C)C)cc2)cc1` gave Wee1 stabilizer -3, Mdm2 ligase inh -9, p97 inhibitor 2, STAT1 act 100, APP 5'UTR act -3 and NF-kB expr up 1.3.
`COc1ccc(C2(C)NC(=O)N(CC(=O)Nc3ccc(-c4nc5ccc(C)cc5s4)cc3)C2=O)cc1` (centres undefined) gave Wee1 stabilizer 8, Mdm2 ligase inh -15, p97 inhibitor 3, STAT1 act 144* and APP 5'UTR act 171*.
Screening Cc1ccc(NC(=O)CN(C)C(=S)NC2CC2)cc1 returned Wee1 stabilizer 1, Mdm2 ligase inh -23, p97 inhibitor 5, STAT1 act 104, APP 5'UTR act -2 and NF-kB expr up 1.2.
For c1csc(-c2nnc(-c3ccc(N4CCOCC4)cc3)o2)c1 the results were Wee1 stabilizer 3, Mdm2 ligase inh -48, p97 inhibitor 2, STAT1 act 114, APP 5'UTR act 122 and NF-kB expr up 3.4*.
For O=C(CN1CCOCC1)Nc1scc2c1c(=O)oc1ccccc12 the results were Wee1 stabilizer 5, Mdm2 ligase inh -1 and p97 inhibitor -2.
Screening COc1ccc(-c2nnc(-c3cccs3)o2)cc1OC returned Wee1 stabilizer 3, Mdm2 ligase inh -20, p97 inhibitor 3, STAT1 act 150*, APP 5'UTR act 116 and NF-kB expr up 2.8.
Screening CC1=C(C(=O)OCC2CCCO2)C(c2ccsc2)C2=C(CCCC2=O)N1 (centres undefined) returned Wee1 stabilizer 3, Mdm2 ligase inh -2, p97 inhibitor -3, STAT1 act 98, APP 5'UTR act 3 and NF-kB expr up 0.94.
